Assay results taken from ChEMBL document CHEMBL1152541, “Staurosporine tethered peptide ligands that target cAMP-dependent protein kinase (PKA): optimization and selectivity profiling” (Bioorg Med Chem, 2009).
*1 amine or outer side, *2 acyl side, *3 side chain or, on linkers, in order; H or OH if unused. Where a SMILES comes first, the peptide text is derived from it. Bridges are numbered along the chain shown (N, C = ends). [ ]: non-standard residue; d: D form. The star is where a group is joined. Staurosporine = CO[C@@H]1[C@H](N(C)*)C[C@H]2O[C@]1(C)n1c3ccccc3c3c4c(c5c6ccccc6n2c5c31)C(=O)NC4; Suc = O=C(CCC(=O)[*:2])[*:1]; Dap = NC[C@H](N)C(=O)O; βAla = NCCC(=O)O

Experiments:
[1] = molecular target: MAP/microtubule affinity-regulating kinase 3 (Homo sapiens) (UniProt P27448); test: Binding affinity to human MARK3 at 500 nM by cell-based competition binding assay relative to control in presence of DTT
Method in brief: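 Kinase binding profile from a commercial panel of 90 kinases, run as a competitive binding assay. The panel was screened under reducing conditions of 7.5 mM DTT. Signal was compared with the untreated control.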

[2] = molecular target: Phosphatidylinositol 4,5-bisphosphate 3-kinase catalytic subunit gamma isoform (Homo sapiens) (UniProt P48736); test: Ratio of staurosporine to compound binding affinity to PI3Kgamma in presence of DTT
[3] = molecular target: Casein kinase I isoform gamma-2 (Homo sapiens) (UniProt P78368); test: Binding affinity to human CSNK1G2 at 500 nM by cell-based competition binding assay relative to control in presence of DTT
Method in brief: (§1)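 Commercial (Ambit) competitive kinase-binding panel of 90 kinases measured the binding profile. Run under reducing conditions of 7.5 mM DTT. Binding is expressed relative to control.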

[4] = molecular target: Serine/threonine-protein kinase 32C (Homo sapiens) (UniProt Q86UX6); test: Binding affinity to human YANK3 at 500 nM by cell-based competition binding assay relative to control in presence of DTT
[5] = molecular target: Tyrosine-protein kinase ABL1 (Homo sapiens) (UniProt P00519); test: Binding affinity to human ABL1 at 200 nM by cell-based competition binding assay relative to control in presence of DTT
Method in brief: (§2)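 Kinase binding profiling ran on a commercial (Ambit) competitive binding screen against a panel of 90 kinases. The screen used reducing conditions with 7.5 mM DTT. To withstand the DTT, the bivalent ligand was tested as its amide isostere, with the disulfide replaced. A staurosporine derivative carrying a 3 β-alanine linker was run as the reference compound.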

[6] = molecular target: Insulin-like growth factor 1 receptor (Homo sapiens) (UniProt P08069); test: Binding affinity to human IGF1R at 200 nM by cell-based competition binding assay relative to control in presence of DTT
Method in brief: (§3)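 Competition binding screen (Ambit) across a panel of 90 kinases, scoring test ligand displacement of each kinase's binding relative to control. The screen ran under reducing conditions with 7.5 mM DTT.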

[7] = molecular target: T1, Aurora kinase A (Homo sapiens) (UniProt O14965); test: Binding affinity to human aurora kinase A at 200 nM by cell-based competition binding assay relative to control in presence of DTT
T1 sequence (whole entry): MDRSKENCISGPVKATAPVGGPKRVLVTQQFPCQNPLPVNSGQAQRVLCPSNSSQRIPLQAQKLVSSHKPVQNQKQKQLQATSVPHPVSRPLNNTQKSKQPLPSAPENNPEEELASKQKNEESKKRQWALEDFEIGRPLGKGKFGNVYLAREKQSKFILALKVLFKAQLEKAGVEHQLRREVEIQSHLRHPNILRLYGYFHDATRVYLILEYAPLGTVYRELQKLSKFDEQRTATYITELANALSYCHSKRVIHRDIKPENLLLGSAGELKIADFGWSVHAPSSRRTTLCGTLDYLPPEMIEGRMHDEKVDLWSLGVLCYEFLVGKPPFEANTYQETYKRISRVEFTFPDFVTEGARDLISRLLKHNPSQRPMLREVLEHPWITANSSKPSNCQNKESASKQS

[8] = molecular target: Receptor-type tyrosine-protein kinase FLT3 (Homo sapiens) (UniProt P36888); test: Binding affinity to human FLT3 at 50 nM by cell-based competition binding assay relative to control in presence of DTT; method in brief: as §1
[9] = molecular target: Tyrosine-protein kinase receptor UFO (Homo sapiens) (UniProt P30530); test: Binding affinity to human AXL at 50 nM by cell-based competition binding assay relative to control in presence of DTT; method in brief: as §2
[10] = molecular target: T2, Serine/threonine-protein kinase STK11 (Homo sapiens) (UniProt Q15831); test: Binding affinity to human LKB1 at 50 nM by cell-based competition binding assay relative to control in presence of DTT; method in brief: as §3
T2 sequence (whole entry): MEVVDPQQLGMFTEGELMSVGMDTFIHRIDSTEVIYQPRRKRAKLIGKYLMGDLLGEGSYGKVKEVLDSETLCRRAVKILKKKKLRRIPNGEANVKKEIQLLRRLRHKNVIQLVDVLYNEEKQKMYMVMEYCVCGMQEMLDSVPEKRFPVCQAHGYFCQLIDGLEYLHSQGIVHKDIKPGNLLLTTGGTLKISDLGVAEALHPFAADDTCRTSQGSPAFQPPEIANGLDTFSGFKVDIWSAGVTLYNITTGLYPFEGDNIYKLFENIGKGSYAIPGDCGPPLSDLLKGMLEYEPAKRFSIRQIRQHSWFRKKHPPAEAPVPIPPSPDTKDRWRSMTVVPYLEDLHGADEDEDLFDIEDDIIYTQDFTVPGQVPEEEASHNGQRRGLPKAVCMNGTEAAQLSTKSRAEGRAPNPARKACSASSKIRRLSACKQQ

[11] = molecular target: T3, Testis-specific serine/threonine-protein kinase 1 (Homo sapiens) (UniProt Q9BXA7); test: Binding affinity to human TSSK1 at 50 nM by cell-based competition binding assay relative to control in presence of DTT
T3 sequence (whole entry): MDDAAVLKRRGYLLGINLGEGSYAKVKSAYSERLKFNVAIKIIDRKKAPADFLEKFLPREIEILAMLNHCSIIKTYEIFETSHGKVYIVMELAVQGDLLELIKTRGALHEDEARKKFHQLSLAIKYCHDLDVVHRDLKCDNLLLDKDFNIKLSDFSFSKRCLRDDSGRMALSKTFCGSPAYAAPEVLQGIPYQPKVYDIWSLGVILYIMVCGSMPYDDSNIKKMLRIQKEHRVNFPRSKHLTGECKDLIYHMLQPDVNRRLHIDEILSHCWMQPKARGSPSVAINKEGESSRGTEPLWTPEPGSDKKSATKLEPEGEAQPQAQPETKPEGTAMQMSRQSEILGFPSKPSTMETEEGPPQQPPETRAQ

Receptor-type tyrosine-protein kinase FLT3 (Homo sapiens), sequence (P36888 whole entry): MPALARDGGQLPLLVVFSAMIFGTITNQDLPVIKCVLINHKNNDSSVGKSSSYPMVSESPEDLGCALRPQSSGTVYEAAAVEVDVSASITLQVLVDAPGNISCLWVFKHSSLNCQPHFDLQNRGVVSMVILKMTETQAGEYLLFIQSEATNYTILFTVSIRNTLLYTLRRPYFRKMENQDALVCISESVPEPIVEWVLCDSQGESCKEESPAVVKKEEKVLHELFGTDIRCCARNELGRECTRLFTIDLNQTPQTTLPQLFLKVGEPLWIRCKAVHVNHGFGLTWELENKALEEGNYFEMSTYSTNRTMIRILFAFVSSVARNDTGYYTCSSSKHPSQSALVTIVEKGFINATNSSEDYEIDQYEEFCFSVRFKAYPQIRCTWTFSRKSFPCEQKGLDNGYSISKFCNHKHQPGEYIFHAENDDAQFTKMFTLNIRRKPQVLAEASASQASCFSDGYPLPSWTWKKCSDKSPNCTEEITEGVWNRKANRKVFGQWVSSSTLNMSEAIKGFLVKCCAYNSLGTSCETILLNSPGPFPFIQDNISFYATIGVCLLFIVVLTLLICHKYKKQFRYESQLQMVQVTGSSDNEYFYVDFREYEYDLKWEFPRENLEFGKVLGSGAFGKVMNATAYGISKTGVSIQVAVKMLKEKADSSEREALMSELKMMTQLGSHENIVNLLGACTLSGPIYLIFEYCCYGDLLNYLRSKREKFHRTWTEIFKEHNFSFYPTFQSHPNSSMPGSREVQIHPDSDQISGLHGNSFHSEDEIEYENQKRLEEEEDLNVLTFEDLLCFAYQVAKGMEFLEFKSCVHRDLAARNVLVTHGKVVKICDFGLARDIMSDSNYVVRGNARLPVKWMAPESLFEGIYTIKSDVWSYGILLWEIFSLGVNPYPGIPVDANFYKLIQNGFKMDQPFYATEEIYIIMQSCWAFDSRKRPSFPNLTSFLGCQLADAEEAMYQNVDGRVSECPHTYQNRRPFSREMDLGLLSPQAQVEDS
Insulin-like growth factor 1 receptor (Homo sapiens), sequence (P08069 31-736 limits assumed): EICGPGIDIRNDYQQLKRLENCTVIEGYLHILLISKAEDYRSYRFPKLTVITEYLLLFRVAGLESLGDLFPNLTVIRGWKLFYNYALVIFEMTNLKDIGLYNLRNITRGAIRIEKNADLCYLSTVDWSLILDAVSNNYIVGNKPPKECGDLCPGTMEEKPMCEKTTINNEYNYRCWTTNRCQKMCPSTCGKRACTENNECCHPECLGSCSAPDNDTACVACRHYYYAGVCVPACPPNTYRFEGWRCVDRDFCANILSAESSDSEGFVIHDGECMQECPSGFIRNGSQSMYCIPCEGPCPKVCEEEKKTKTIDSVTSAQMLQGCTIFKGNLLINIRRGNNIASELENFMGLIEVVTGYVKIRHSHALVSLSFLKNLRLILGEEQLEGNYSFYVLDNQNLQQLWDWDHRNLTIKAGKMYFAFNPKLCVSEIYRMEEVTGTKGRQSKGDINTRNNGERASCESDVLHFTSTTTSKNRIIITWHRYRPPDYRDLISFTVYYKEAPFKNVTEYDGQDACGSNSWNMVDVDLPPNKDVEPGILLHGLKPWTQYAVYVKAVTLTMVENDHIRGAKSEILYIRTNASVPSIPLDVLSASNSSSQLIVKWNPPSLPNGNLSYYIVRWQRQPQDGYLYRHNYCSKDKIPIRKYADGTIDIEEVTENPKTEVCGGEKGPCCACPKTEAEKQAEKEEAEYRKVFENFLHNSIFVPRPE
Insulin-like growth factor 1 receptor (Homo sapiens), sequence (P08069 741-1367 limits assumed): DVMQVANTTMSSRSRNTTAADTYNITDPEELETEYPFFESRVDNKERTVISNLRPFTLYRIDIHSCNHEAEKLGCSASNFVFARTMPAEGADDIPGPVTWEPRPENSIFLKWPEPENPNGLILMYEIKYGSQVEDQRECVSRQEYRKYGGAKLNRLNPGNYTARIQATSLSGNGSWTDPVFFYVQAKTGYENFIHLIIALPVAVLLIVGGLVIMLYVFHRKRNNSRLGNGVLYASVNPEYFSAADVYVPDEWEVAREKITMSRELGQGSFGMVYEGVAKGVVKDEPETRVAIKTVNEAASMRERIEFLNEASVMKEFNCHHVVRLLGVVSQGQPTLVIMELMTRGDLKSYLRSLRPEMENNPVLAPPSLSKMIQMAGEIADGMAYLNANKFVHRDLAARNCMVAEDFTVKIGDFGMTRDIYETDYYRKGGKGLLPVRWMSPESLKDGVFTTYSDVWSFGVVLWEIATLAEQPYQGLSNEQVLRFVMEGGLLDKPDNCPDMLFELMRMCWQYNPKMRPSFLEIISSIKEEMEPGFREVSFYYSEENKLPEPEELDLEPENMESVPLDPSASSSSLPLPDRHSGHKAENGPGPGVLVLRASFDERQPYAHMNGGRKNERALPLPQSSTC
Serine/threonine-protein kinase 32C (Homo sapiens), sequence (Q86UX6 whole entry): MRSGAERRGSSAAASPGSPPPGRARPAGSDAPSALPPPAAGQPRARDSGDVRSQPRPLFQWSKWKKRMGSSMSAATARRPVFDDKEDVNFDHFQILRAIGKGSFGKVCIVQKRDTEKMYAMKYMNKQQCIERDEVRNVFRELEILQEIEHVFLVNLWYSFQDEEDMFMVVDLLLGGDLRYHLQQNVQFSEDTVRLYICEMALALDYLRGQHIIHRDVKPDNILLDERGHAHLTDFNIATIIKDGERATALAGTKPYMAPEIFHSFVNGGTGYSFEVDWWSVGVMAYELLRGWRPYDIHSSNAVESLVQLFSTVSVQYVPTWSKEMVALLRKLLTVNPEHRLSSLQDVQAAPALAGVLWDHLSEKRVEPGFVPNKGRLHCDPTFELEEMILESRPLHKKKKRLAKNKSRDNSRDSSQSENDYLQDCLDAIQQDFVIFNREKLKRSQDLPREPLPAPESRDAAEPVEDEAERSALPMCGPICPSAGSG
Phosphatidylinositol 4,5-bisphosphate 3-kinase catalytic subunit gamma isoform (Homo sapiens), sequence (P48736 whole entry, looked up, canonical isoform): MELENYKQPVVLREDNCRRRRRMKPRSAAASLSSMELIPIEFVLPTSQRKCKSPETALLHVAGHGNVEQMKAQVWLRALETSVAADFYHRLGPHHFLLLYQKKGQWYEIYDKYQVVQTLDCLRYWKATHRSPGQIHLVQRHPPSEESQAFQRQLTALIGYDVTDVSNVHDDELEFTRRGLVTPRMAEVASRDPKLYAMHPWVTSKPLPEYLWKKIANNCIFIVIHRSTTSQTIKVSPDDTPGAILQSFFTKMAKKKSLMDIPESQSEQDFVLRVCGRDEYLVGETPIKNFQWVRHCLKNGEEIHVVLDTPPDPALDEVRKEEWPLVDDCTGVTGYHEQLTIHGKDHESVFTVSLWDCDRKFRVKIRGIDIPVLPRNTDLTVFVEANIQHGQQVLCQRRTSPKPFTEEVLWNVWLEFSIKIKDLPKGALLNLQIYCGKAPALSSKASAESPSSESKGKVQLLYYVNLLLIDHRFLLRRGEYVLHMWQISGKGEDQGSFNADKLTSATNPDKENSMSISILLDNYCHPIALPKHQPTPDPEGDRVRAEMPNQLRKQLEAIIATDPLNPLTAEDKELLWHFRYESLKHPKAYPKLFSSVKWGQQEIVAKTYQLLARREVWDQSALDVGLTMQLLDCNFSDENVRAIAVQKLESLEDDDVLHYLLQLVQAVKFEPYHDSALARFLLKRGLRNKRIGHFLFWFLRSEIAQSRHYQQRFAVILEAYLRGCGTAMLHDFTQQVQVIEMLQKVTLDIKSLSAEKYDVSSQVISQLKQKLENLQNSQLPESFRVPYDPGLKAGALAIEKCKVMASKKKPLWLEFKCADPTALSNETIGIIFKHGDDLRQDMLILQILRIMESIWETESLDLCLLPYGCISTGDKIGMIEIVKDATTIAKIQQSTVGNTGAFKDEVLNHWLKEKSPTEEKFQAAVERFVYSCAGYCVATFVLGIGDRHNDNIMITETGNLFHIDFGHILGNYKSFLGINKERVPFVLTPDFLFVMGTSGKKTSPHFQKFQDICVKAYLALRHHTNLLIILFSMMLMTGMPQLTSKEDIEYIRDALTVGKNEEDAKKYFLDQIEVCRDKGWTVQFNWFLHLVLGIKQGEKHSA
Tyrosine-protein kinase receptor UFO (Homo sapiens), sequence (P30530 whole entry): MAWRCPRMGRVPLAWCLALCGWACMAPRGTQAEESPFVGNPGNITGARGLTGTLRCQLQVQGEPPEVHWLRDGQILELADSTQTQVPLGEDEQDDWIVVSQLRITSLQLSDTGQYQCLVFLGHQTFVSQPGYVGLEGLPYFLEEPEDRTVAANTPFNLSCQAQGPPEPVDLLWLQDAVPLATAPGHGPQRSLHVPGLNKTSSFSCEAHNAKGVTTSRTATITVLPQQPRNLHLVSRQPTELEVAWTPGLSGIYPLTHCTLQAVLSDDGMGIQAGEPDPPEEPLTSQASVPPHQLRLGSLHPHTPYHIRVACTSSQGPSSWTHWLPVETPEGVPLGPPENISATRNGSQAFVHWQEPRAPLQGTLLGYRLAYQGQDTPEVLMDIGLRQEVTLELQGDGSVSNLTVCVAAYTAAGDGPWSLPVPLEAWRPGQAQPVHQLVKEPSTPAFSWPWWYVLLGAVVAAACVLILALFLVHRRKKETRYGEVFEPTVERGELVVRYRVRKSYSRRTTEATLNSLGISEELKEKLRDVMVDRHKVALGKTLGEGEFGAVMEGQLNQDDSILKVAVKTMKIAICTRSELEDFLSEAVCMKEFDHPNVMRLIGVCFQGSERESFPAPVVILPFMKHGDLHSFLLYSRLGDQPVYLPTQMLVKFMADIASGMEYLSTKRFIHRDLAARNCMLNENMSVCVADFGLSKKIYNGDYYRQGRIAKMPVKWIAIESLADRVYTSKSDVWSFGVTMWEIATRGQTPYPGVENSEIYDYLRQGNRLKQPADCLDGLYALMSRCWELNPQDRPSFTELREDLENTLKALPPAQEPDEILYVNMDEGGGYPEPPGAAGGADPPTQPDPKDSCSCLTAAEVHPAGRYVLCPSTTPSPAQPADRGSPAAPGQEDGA

Structure (SMILES): CO[C@@H]1[C@H](N(C)C(=O)CCC(=O)NCCC(=O)NCCC(=O)NCCC(N)=O)C[C@H]2O[C@]1(C)n1c3ccccc3c3c4c(c5c6ccccc6n2c5c31)C(=O)NC4
- Activity [1]: 16%
- Selectivity ratio [2]: 6
- Activity [3]: 99%
- Activity [4]: 100%

Structure (SMILES): CO[C@@H]1[C@H](N(C)C(=O)CCC(=O)NCCC(=O)NCCC(=O)NCCC(=O)NCCC(=O)NCCC(=O)NCCC(=O)NCCC(=O)N[C@H]2CSSC[C@@H](C(=O)NCC(N)=O)NC(=O)CNC(=O)[C@H](Cc3ccccc3)NC(=O)[C@H](C(C)C)NC(=O)[C@H](CCCNC(=N)N)NC(=O)[C@H](Cc3ccccc3)NC(=O)[C@H](C(C)C)NC2=O)C[C@H]2O[C@]1(C)n1c3ccccc3c3c4c(c5c6ccccc6n2c5c31)C(=O)NC4 ({Staurosporine-Suc-βAla-βAla-βAla-βAla-βAla-βAla-βAla}-CVFRVFGCG-NH2; disulfide 1-8)
- Activity [5]: 100%
- Activity [6]: 100%
- Activity [7]: 19%

Structure (SMILES): CO[C@@H]1[C@H](N(C)C(=O)CCC(=O)NCCC(=O)NCCC(=O)NCCC(=O)NCCC(=O)NCCC(=O)NCCC(=O)NCCC(=O)N[C@H]2CNC(=O)C[C@@H](C(N)=O)NC(=O)CNC(=O)[C@H](Cc3ccccc3)NC(=O)[C@H](C(C)C)NC(=O)[C@H](CCCNC(=N)N)NC(=O)[C@H](Cc3ccccc3)NC(=O)[C@H](C(C)C)NC2=O)C[C@H]2O[C@]1(C)n1c3ccccc3c3c4c(c5c6ccccc6n2c5c31)C(=O)NC4 ({Staurosporine-Suc-βAla-βAla-βAla-βAla-βAla-βAla-βAla}-[Dap]VFRVFGD-NH2; lactam 1-8)
- Activity [8]: 7.4%
- Activity [9]: 81%
- Activity [10]: 100%
- Activity [11]: 100%
